From ChEMBL document CHEMBL1129476, “In vivo activity and hydrophobicity of cytostatic aziridinyl quinones” (J Med Chem, 1996)

Tests used:
[1] = HPLC capacity factor (logK); format: ADME
[2] = log 1/anion production.; format: functional
B16 = assay: log 1/D125 or the dose (mmol/kg) to give 125%T/C ratio (B16) in vivo; format: functional, Mus musculus
[3] = Electrochemically observed pKa (pKred) of aziridines; format: physicochemical; conditions: read-out: pKred
Fungi = assay: log 1/MIC for fungi in mmol/L; format: functional
[4] = Observed rate of hydrolysis (logKobs) (pH=4.0); format: ADME
How it was run: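 Hydrolysis followed by cyclic voltammetry at 20 °C in deaerated 0.1 M acetate buffers (pH 5.0–3.5) or 0.02 M NaH2PO4 (pH 3.5, 3.0), ionic strength 0.1 M (NaNO3). Decrease of the parent cathodic peak tracked over time. Pseudo-first-order kobs from linear regression of log concentration versus time.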

L1210 [5] = assay: log 1/ID75 for the in vitro clonogenic L1210 assay with ID75 in umol/L; format: functional, Mus musculus
[6] = log 1/LD50 for LD50 (mmol/kg); format: ADME
[7] = Partition coefficient (logP); format: physicochemical; conditions: octanol/water
How it was run: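 Micro shake-flask: buffered aqueous compound solution (pH 6.50) shaken with an equal volume of water-saturated 1-octanol at room temperature, 3 × 120 s. Centrifuged 14000g, 15 min. Aqueous phase analysed by RP-HPLC against the unshaken solution (methanol 30, 50 or 70 wt%, 1.0 mL/min, UV 254 nm). Run in duplicate, or quadruplicate if needed.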

L1210 [8] = assay: log 1/D125 for the dose (mmol/kg) to give 125%T/C ratio (L1210) in vivo; format: functional, Mus musculus
[9] = E1/2 for the half-wave potential at pH=7.0 in V57; format: ADME
Nucleic Acid = assay: DNA cross link ratio at pH=5.0 and 50 umol/L compound; format: functional
[10] = log KGSH for the rate k of glutathione (GSH) consumption in 1/s; format: functional

Compound | Log K [1] | pKa [3] | Log 1/MIC (mM L-1) (Fungi) | Log Kobs [4] | Log 1/ID75 (uM L-1) (L1210 [5]) | Log 1/D125 (L1210) (mM kg-1) (L1210 [8]) | E 1/2 [9] | further results
O=C1C=C(N2CC=CC2)C(=O)c2ccccc21 | 0.896 | – | – | – | – | – | – | –
CC1=C(N2CC2)C(=O)C(CCO)=C(N2CC2)C1=O | – | 8.6 | 0.44 | -4 | 1.51 | 3.37 | – | Log 1/conc (mM min-1 L-1) [2]: 0.95; Log 1/D125 (mM kg-1) (B16): 3.6; Log 1/LD50 (mM kg-1) [6]: 1.39; logP [7]: 0.18
CC1CN1C1=C(Br)C(=O)C(N2CC2C)=C(Br)C1=O (stereo unspecified) | – | – | 1.28 | -3.45 | 0.77 | – | – | Log 1/conc (mM min-1 L-1) [2]: 2.8
CC1CN1C1=CC(=O)c2ccccc2C1=O (stereo unspecified) | 0.611 | – | – | – | – | – | – | –
CC1=CC(=O)C=CC1=O [Cresoquinone] | – | – | – | – | – | – | – | logP [7]: 0.73
NC1=CC(=O)c2ccccc2C1=O | 0.129 | – | – | – | – | – | – | logP [7]: 1.88
COC1=C(N2CC2)C(=O)C(OC)=C(N2CC2)C1=O | – | 8 | – | -3.26 | 0.15 | 2.38 | -0.179 | Log 1/D125 (mM kg-1) (B16): 3.53
C/N=C1C(O)=C(N2CC2C)/C(=N\C)C(O)=C\1N1CC1C (stereo unspecified) | – | 9.3 | – | – | – | 2.19 | -0.4 | Log 1/D125 (mM kg-1) (B16): 2.33
CCOC(=O)NC1=C(N2CC2C)C(=O)C(NC(=O)OCC)=C(N2CC2C)C1=O (stereo unspecified) | – | 8.5 | – | -3.57 | – | 1.59 | -0.145 | Log 1/conc (mM min-1 L-1) [2]: 1.26; DNA cross-link ratio (Nucleic Acid): 0.02; Log 1/D125 (mM kg-1) (B16): 1.94; Log 1/LD50 (mM kg-1) [6]: 0.69
C/N=C1C(O)=C(N2CC2)/C(=N\C)C(O)=C\1N1CC1 | – | 8.5 | – | – | 0.32 | 2.49 | -0.415 | Log 1/D125 (mM kg-1) (B16): 3.14; logP [7]: 0.13
O=C1C(F)=C(N2CC2)C(=O)C(F)=C1N1CC1 | – | 7.2 | 1.75 | -4.03 | – | – | -0.087 | Log 1/conc (mM min-1 L-1) [2]: 1.72; Log k GSH (s-1) [10]: -2.21
CC1=C(N2CC2C)C(=O)C(CCOC(N)=O)=C(N2CC2C)C1=O (stereo unspecified) | – | 9.7 | – | -3.67 | – | 1.89 | -0.235 | Log 1/conc (mM min-1 L-1) [2]: 0.56; DNA cross-link ratio (Nucleic Acid): 0.13; Log 1/D125 (mM kg-1) (B16): 2.31
O=C1C(Cl)=C(N2CC2)C(=O)C(Cl)=C1N1CC1 | – | – | 1.63 | -4.7 | – | – | -0.133 | Log 1/conc (mM min-1 L-1) [2]: 2.74
CC1=CC(=O)c2ccccc2C1=O [MENADIONE] | 0.607 | – | – | – | – | – | – | –
CN(C)C1=CC(=O)c2ccccc2C1=O | 0.591 | – | – | – | – | – | – | –
CC1CN1C1=C(F)C(=O)C(N2CC2C)=C(N2CC2C)C1=O (stereo unspecified) | – | 8.2 | 1.18 | – | 2.01 | – | -0.195 | Log 1/LD50 (mM kg-1) [6]: 1.45
NC(=O)OCCC1=C(N2CC2)C(=O)C(Br)=C(N2CC2)C1=O | – | 8.9 | 0.25 | -4.49 | 2.45 | 2 | -0.201 | Log 1/conc (mM min-1 L-1) [2]: 2.48; Log 1/D125 (mM kg-1) (B16): 2.68; Log k GSH (s-1) [10]: -3.6; Log 1/LD50 (mM kg-1) [6]: 1.05
O=C1C=C(N2CC=CC2)C(=O)C=C1N1CC=CC1 | – | – | -0.52 | – | -1.62 | – | – | –
COC1=C(C)C(=O)C(N2CCCC2)=CC1=O | – | – | -0.26 | – | -1.66 | – | -0.315 | –
CC1CN1C1=C(F)C(=O)C(N2CC2C)=C(F)C1=O (stereo unspecified) | 0.444 | 7.9 | 1.5 | – | 1.49 | – | -0.093 | Log 1/conc (mM min-1 L-1) [2]: 1.77; Log 1/LD50 (mM kg-1) [6]: 1.5
O=C1C=C(Cl)C(=O)c2ccccc21 | 0.659 | – | – | – | – | – | – | logP [7]: 2.15
CCOC(=O)NC1=CC(=O)C(NC(=O)OCC)=CC1=O | – | – | 0.85 | – | 0.09 | – | – | –
O=C1C(N2CC2)=C(N2CC2)C(=O)C(N2CC2)=C1N1CC1 | – | 7.7 | 0.95 | -3.7 | 0.9 | – | -0.245 | –
O=C1C=C(N2CCCC2)C(=O)C=C1N1CCCC1 | 0.587 | – | -0.38 | – | -1.61 | – | -0.439 | –
C/N=C1C=C(O)/C(=N/C)C=C/1O | -0.611 | – | – | – | – | – | – | logP [7]: 0.34
CC1=C(C)C(=O)C(N2CC=CC2)=CC1=O | – | – | -0.17 | – | -0.71 | – | -0.311 | –

Compound | Log K [1] | pKa [3] | Log 1/MIC (mM L-1) (Fungi) | Log Kobs [4] | Log 1/ID75 (uM L-1) (L1210 [5]) | Log 1/D125 (L1210) (mM kg-1) (L1210 [8]) | E 1/2 [9] | further results
O=C1C(F)=C(N2CC2)C(=O)C(N2CC2)=C1N1CC1 | – | 7.8 | 1.79 | -3.75 | 2.32 | 1.95 | -0.171 | Log 1/conc (mM min-1 L-1) [2]: 1.72; DNA cross-link ratio (Nucleic Acid): 0.17; Log k GSH (s-1) [10]: -2.24; Log 1/LD50 (mM kg-1) [6]: 1.62
CC1=CC(=O)C=C(C)C1=O | 0.136 | – | – | – | – | – | – | –
NC1=C(Cl)C(=O)c2ccccc2C1=O | 0.259 | – | – | – | – | – | – | –
CC1CN1C1=C(N2CCCC2)C(=O)C(N2CC2C)=C(N2CCCC2)C1=O (stereo unspecified) | – | 11.1 | – | – | – | – | -0.303 | –
CCC1=C(N2CC2)C(=O)C(C)=C(N2CC2)C1=O | 0.291 | 8.7 | 0.77 | -3.59 | – | – | -0.227 | Log 1/conc (mM min-1 L-1) [2]: 0.87; DNA cross-link ratio (Nucleic Acid): 0.23; Log 1/D125 (mM kg-1) (B16): 3.25; Log k GSH (s-1) [10]: -5; Log 1/LD50 (mM kg-1) [6]: 1.46
O=C1C=C(Br)C(=O)c2ccccc21 [2-Bromo-1,4-naphthoquinone] | 0.748 | – | – | – | – | – | – | –
O=C1C=CC(=O)C=C1 [BENZOQUINONE] | -0.466 | – | – | – | – | – | – | –
O=C1/C(=N/CCO)C=C(O)c2ccccc21 | -0.005 | – | – | – | – | – | – | logP [7]: 1.23
O=C1C=CC(=O)c2ccccc21 [NAPHTHOQUINONE] | 0.299 | – | – | – | – | – | – | –
CN(CCO)C1=C(N2CC2)C(=O)C(N(C)CCO)=C(N2CC2)C1=O | – | 9.7 | – | – | 0.09 | – | -0.225 | –
O=C1C=C(N2CC2)C(=O)C(N2CC2)=C1N1CC1 [TRIAZIQUONE] | – | 8 | 1.06 | -2.85 | 2.72 | 3.52 | -0.171 | Log 1/conc (mM min-1 L-1) [2]: 1.32; Log 1/D125 (mM kg-1) (B16): 3.8; Log k GSH (s-1) [10]: -3.14; Log 1/LD50 (mM kg-1) [6]: 2.66; logP [7]: 0.13
OCC/N=C1C(O)=C(N2CC2)/C(=N\CCO)C(O)=C/1N1CC1 | – | 9.5 | – | -2.8 | 0.42 | 3.39 | -0.385 | Log 1/D125 (mM kg-1) (B16): 3.94
CC1CN1C1=C(Cl)C(=O)C(N2CC2C)=C(Cl)C1=O (stereo unspecified) | – | – | 1.16 | -4.15 | – | 1.16 | -0.125 | Log 1/conc (mM min-1 L-1) [2]: 2.65
CC1=C(N2CC2C)C(=O)C(C)=C(N2CC2C)C1=O (stereo unspecified) | – | 8.6 | – | -2.61 | – | 1.47 | -0.187 | Log 1/D125 (mM kg-1) (B16): 2.27; Log 1/LD50 (mM kg-1) [6]: 1.4
CC1=C(N2CC2)C(=O)C(Cl)=C(N2CC2)C1=O | 0.2 | 8.5 | – | -4.32 | 2.41 | 1.99 | -0.197 | Log 1/conc (mM min-1 L-1) [2]: 2.42; Log 1/D125 (mM kg-1) (B16): 2.68
O=C1C=C(N2CCCC2)C(=O)c2ccccc21 | 0.736 | – | – | – | – | – | – | –
CN(C)C1=CC(=O)C(N(C)C)=CC1=O | -0.004 | – | – | – | – | – | – | –
CC1=C(N2CC2)C(=O)C(Br)=C(N2CC2)C1=O | 0.279 | 8.7 | 1.45 | -4.45 | 2.76 | – | -0.185 | Log 1/conc (mM min-1 L-1) [2]: 2.45; Log 1/D125 (mM kg-1) (B16): 2.09; Log 1/LD50 (mM kg-1) [6]: 1.44
CC1=C(C)C(=O)C(N2CCCC2)=CC1=O | – | – | -0.3 | – | -1.7 | – | -0.303 | –
CC1=C(C)C(=O)C(C)=C(C)C1=O [DUROQUINONE] | 0.776 | – | – | – | – | – | – | logP [7]: 2.12
O=C1C(N2CCCC2)=C(N2CC2)C(=O)C(N2CCCC2)=C1N1CC1 | – | 10.6 | – | – | – | 2.07 | -0.315 | Log 1/D125 (mM kg-1) (B16): 2.4
NC1=C(N2CC2)C(=O)C(N)=C(N2CC2)C1=O | – | – | – | – | 1.16 | – | – | –
CC1=C(N2C(C)C2C)C(=O)C(Br)=C(N2C(C)C2C)C1=O (stereo unspecified) | – | – | – | -1.15 | – | 0.69 | – | Log 1/LD50 (mM kg-1) [6]: 0.63
C/N=C1\C=C(O)c2ccccc2C1=O | 0.279 | – | – | – | – | – | – | logP [7]: 1.74
CC1CN1C1=CC(=O)C(N2CC2C)=CC1=O (stereo unspecified) | 0.152 | 8.1 | 0.44 | -1.55 | 1.03 | 1.64 | -0.115 | Log 1/conc (mM min-1 L-1) [2]: 1.75; Log 1/D125 (mM kg-1) (B16): 2.12; Log 1/LD50 (mM kg-1) [6]: 1.16
O=C1C=C(N2CC2)C(=O)c2ccccc21 | 0.346 | – | – | – | – | – | – | –
